# Source: PubChem BioAssay
# NSD2 inh: NSD2 (human) methyltransferase inhibition; actives 0.54% (n = 310,000); NSD2 peptide methylation, AlphaScreen, 120 min; AID 743445; inhibition, % at 12.5 µM; in the data active = inhibition above about 50%
# FGF22 binding: FGF22 (human) thermal shift binding; Q9HCT0; AID 651658; activity (Tm shift, normalised), % at 9.99 µM; recombinant FGF22 thermal shift, SYPRO orange fluorescence; percent of sucrose octasulfate shift, DMSO zero; actives 1.5% (n = 340,000);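 active = mean Tm shift, scaled 0 neutral to 100 positive control, at about 1.3% or above, every replicate too, limit read from the data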
# UCH37 DUB inh: human UCH37 deubiquitinating enzyme inhibition; Q9Y5K5; purified proteasome/UCH37, Ub-AMC cleavage fluorescence; inhibition, % (no concentration beside the values); actives 0.33% (n = 330,000); AID 588478;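 active = mean inhibition over replicate wells above about 20%, limit read from the data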;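 note: 0% = compound-free wells with enzyme and 100% = wells lacking proteasome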
#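 assay system = human UCH37 enzyme supplied as purified proteasome complex | amount = proteasome at 0.15 nM in the dispensed enzyme solution | schedule = 30 min compound-proteasome preincubation then 25 min substrate reaction, room temperature | measured by = fluorescence, ex 355 nm, em 460 nm | benchmarks = no-proteasome wells (full inhibition) and compound-free wells (no inhibition)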
# CASP6 VEID inh: caspase-6 (human) enzyme inhibition; AID 686996; inhibition, % at 12.5 µM; purified caspase-6, Z-VEID-R110 cleavage fluorescence; P55212; actives 0.53% (n = 350,000);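 active = mean inhibition across replicates at least about 35%, with every replicate also reaching that limit, limit read from the data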;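 note: 0% = median of neutral control wells and 100% = no fluorescence left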
# Target sequence (P55212 24-179 limits assumed): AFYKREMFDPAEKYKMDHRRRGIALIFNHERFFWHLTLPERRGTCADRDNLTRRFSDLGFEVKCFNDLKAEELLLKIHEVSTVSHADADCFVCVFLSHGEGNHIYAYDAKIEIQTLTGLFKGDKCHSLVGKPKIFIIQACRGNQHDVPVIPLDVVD
# Target sequence (P55212 194-293 limits assumed): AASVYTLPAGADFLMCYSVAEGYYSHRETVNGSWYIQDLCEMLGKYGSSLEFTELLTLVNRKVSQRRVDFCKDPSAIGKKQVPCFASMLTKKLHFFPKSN
# SIRT5 inh: inhibitors of human sirtuin-5 desuccinylase; Q9NXA8; inhibition, % at 15 µM; Purified SirT5, succinyl-peptide AMC, trypsin-coupled fluorescence; actives 1.1% (n = 330,000); in the data active = inhibition above about 15%
# Target sequence (Q9NXA8 whole entry, looked up): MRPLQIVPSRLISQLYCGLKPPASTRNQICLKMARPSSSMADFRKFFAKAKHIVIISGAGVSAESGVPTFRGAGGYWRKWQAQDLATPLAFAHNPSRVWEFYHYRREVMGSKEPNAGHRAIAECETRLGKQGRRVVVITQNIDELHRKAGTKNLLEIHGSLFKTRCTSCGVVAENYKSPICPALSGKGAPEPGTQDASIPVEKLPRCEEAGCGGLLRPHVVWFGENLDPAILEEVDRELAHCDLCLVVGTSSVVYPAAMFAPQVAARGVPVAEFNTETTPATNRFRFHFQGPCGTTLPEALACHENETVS
# Alpha artifact: counter-screen for NSD2 inhibitors: AlphaScreen artifacts | AC35, µM (highest dose often 10 µM), for inactives: at the top dose activity change, negative = signal loss | actives 9.4% (n = 1,500) | AID 1053174 | shares compounds with NSD2 inh | AlphaScreen artifact counterscreen, preloaded methylated H4 peptide; call rule not given here
# Starred values were filed as active, the others as inactive; i = inactive; nt = no result shown. Most compounds without a hit are left out; they make up all but 2.6% or so of the library.
SMILES,NSD2 inh,FGF22 binding,UCH37 DUB inh,CASP6 VEID inh,SIRT5 inh,Alpha artifact
CSc1ccccc1NC(=O)CO/N=C(\C)c1cc2ccccc2o1,-2,0,nt,0,-8,nt
O=C(C[C@H]1C[C@@H]2c3cc(NC(=O)CC4CC4)ccc3O[C@@H]2[C@H](CO)O1)NCCc1ccccc1,nt,0,nt,0,14,nt
Cc1ccc(NC(=O)C[C@H]2CC[C@H]3[C@@H](COc4ccc(NS(C)(=O)=O)cc4C(=O)N3C)O2)cc1,nt,0,nt,3,6,nt
CN1CCN(C(=O)C[C@H]2CC[C@H]3[C@H](COc4ccc(NC(=O)C5CCC5)cc4C(=O)N3C)O2)CC1,nt,nt,nt,1,6,nt
Cc1ccc(Sc2ncccc2C(N)=O)cc1,106*,0,0,-1,0,-1%
C/C(=C\C(=O)c1cccnc1)Nc1ccc(O)cc1,78*,nt,11,nt,nt,-4%
C[C@H](CO)N1C[C@H](C)[C@@H](CN(C)C(=O)Nc2ccc3c(c2)OCO3)OCCCC[C@H](C)Oc2ccc(NS(=O)(=O)c3ccc(Cl)cc3)cc2C1=O,nt,0,nt,1,5,nt
CC(=O)NC1=NC(=O)/C(=C/c2cc(C)n(-c3cccc(C(=O)O)c3)c2C)S1,131*,43*,6,67*,20*,-11%
CCCN1C[C@H](C)[C@@H](OC)CN(C)C(=O)c2ccc(NC(=O)c3cnccn3)cc2OC[C@@H]1C,nt,nt,nt,3,3,nt
COc1ccccc1-c1cn(CC[C@H]2CC[C@@H](NC(=O)C3CCCCC3)[C@H](CO)O2)nn1,nt,0,nt,-3,-2,nt
CN(C)c1cc(N/N=C/c2ccc(Cl)cc2)nc(N(C)C)n1,100*,0,nt,1,1,-4%
Cc1cccc(NCCNc2cccc(C)c2)c1,56*,nt,2,nt,nt,-4%
CCN(CC)CCCNC(=O)c1cc2c(Cl)nc3ccccc3c2s1,80*,nt,3,nt,nt,-4%
CO[C@@H]1CN(C)C(=O)c2cc(NC(=O)C3CCOCC3)ccc2OC[C@@H](C)N(Cc2nccs2)C[C@@H]1C,nt,0,nt,1,0,nt
N=C1SCC(=O)N1c1ncc(Cc2cccc(Cl)c2)s1,80*,0,0,-6,-3,-1%
O=C1OC(c2cccs2)=N/C1=C\c1ccc(-c2ccccc2Cl)o1,-4,0,-27,21,6,nt
COc1cc(C(=O)c2nccc3cc(OC)c(OC)cc23)c([N+](=O)[O-])cc1OC,54*,0,13,20,1,-9%
COc1ccccc1-c1cn(CC[C@H]2CC[C@H](NC(=O)C3CCCCC3)[C@H](CO)O2)nn1,nt,0,nt,0,0,nt
O=C(/C=C/c1ccco1)NC(=S)Nc1ccccc1N1CCOCC1,2,nt,5,nt,nt,nt
Cc1ccc(Cl)cc1NC(=O)C[n+]1ccc(Cc2ccc([N+](=O)[O-])cc2)cc1,84*,0,8,8,0,-10%
CCC(O)(CC)C(=O)NN(C(=O)CCl)c1ccccc1,2,0,2,13,4,nt
CCn1c(-c2cc3c(C(F)(F)F)nn(C)c3s2)n[nH]c1=S,52*,nt,-41,nt,nt,-6%
CCN1C(=O)/C(=C\c2ccc(-c3ccc([N+](=O)[O-])cc3OC)o2)SC1=Nc1cccc(C(=O)O)c1,60*,0,15,26,9,-6%
Cc1ccc(N2CCOCC2)c2c1C(=O)c1ccccc1C2=O,57*,0,5,3,-1,4.3µM*
Cc1ccc(OCc2ccc(-c3ccccc3)cc2)c([N+](=O)[O-])n1,0,0,4,0,-3,nt
SMILES,NSD2 inh,FGF22 binding,UCH37 DUB inh,CASP6 VEID inh,SIRT5 inh,Alpha artifact
O=C(O)c1ccc(-n2cccc2/C=C2/NC(=O)N(c3ccccc3)C2=O)cc1,101*,0,10,70*,25*,-15%
O=C(NN=C/C(Cl)=C/c1ccc([N+](=O)[O-])cc1)C(=O)Nc1cccc(C(=O)O)c1,nt,nt,16,nt,nt,nt
CCOc1ccccc1NC(=O)CSc1nc2nc(-c3cccs3)cc(C(F)(F)F)c2c(=O)[nH]1,84*,0,-31,-2,-7,-1%
CC(=O)N1[C@H](C(=O)NCc2ccccc2Cl)[C@@H](CO)[C@@H]2Cn3c(ccc(-c4ccncc4)c3=O)[C@@H]21,nt,0,nt,1,-75,nt
C[C@@H]1CN([C@@H](C)CO)C(=O)c2cc(-c3ccc(C#N)cc3)cnc2O[C@H]1CN(C)Cc1ccccn1,nt,0,nt,0,-6,nt
Cc1ccc(S(=O)(=O)Nc2ccc3c(c2)C(=O)N([C@H](C)CO)C[C@H](C)[C@H](CN(C)CC2CCCCC2)O3)cc1,nt,-1,nt,0,8,nt
Cc1cccc(N2NC(=O)/C(=C/c3ccc(-c4ccc(Cl)c(C(=O)O)c4)o3)C2=O)c1,76*,1,7,52*,16*,-8%
COc1ccc2c3c([nH]c2c1)[C@H](CO)N(Cc1cccnc1)CC31CN(C(=O)CN(C)C)C1,nt,0,nt,-10,0,nt
COc1ccc(N=c2scc(C)n2CCCN2CCCC2=O)cc1,151*,0,3,0,-4,2%
COc1ccc(OC)c(/C=C2\SC(=S)N(NS(=O)(=O)c3ccc(C)cc3)C2=O)c1,52*,0,14,0,0,-11%
COc1ccc(OCC(=O)NNc2c3ccccc3nc3ccccc23)cc1,61*,nt,2,nt,nt,3%
O=C(/C=C/c1ccc([N+](=O)[O-])cc1)N1CCN(Cc2ccccc2)CC1,-2,0,2,1,-1,nt
C/C=C(/C)C(=O)O[C@@H]1[C@H](OC(=O)C=C(C)C)c2c(ccc3ccc(=O)oc23)OC1(C)C,nt,0,0,-2,-8,nt
COc1ccc(C(=O)Nn2c(SCC(=O)c3ccc(Cl)cc3)nc3ccccc3c2=O)cc1,116*,nt,2,nt,nt,-4%
O=C(c1ccc2c(c1)OCO2)C1CCCN(Cc2ccc3cccc(F)c3n2)C1 (stereo not given),51*,nt,2,nt,nt,-5%
CCc1ccc(N(CC(=O)NCc2ccc3c(c2)OCO3)C(=O)c2csnn2)cc1,60*,0,-77,nt,-2,-2%
COc1ccc(-c2nnc3n2N=C(C)CS3)cc1,68*,nt,4,nt,nt,-3%
O=C(c1coc(=O)c(Br)c1)N1CCOCC1,141*,nt,-67,nt,nt,-8%
CCNC(=S)N(CCCN(CC)CC)Cc1cc2cc3c(cc2[nH]c1=O)OCO3,84*,0,-186,-1,-4,-7%
CCCC#Cc1cnc2c(c1)C(=O)N([C@@H](C)CO)C[C@H](C)[C@@H](CN(C)S(C)(=O)=O)O2,nt,0,nt,-3,1,nt
CCc1ccc(NC(=S)N2CCC(NC(=O)C3CCCCC3)CC2)cc1,2,0,5,1,1,nt
COc1ccccc1CC(=O)N1CCCC1,0,nt,0,nt,nt,nt
O=C(NCc1ccccc1)C1CCN(S(=O)(=O)N2CCOCC2)CC1,7,nt,4,nt,nt,nt
CC=Cc1ccc2n(c1=O)C[C@H]1[C@H](CO)[C@@H](C(=O)NC3CCCCC3)N(C(=O)C3CC3)[C@@H]21 (mixture of isomers),nt,0,nt,-3,7,nt
CCN(CC)CCNc1nc(SC)nc2sc3c(c12)CCN(C)C3,62*,0,nt,-62,-10,-7%
